The record followed here is ChEMBL document CHEMBL1275515, “CYP56 (Dit2p) in Candida albicans: characterization and investigation of its role in growth and antifungal drug susceptibility” (Antimicrob Agents Chemother, 2008).

The MIC is the least concentration at which growth counts as inhibited. A lower MIC goes with a more susceptible organism. Usually MIC80 stands for the lowest concentration that inhibits either 80% of growth or 80% of the strains tested, depending on the study. Lower therefore signals higher susceptibility. Broadly, the Kd is the free concentration of one partner at which half of the binding sites on the other are occupied at equilibrium, for simple one-to-one binding. Lower therefore signals tighter binding.

Structures are written as SMILES. Converted amounts (≈) assume the structure as drawn.

Test [1] has as its system Candida albicans. As to the kind of experiment: Binding affinity to Candida albicans CYP56 assessed as dissociation constant for enzyme-substrate complex by spectrophotometry. The method in brief:
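His-tagged CYP56 expressed in E. coli BL21(DE3) and Ni2+-NTA purified; 2 μM enzyme in 0.1 M potassium phosphate (pH 7.4) with 20% glycerol. N-formyl tyrosine titrated from 26 to 253 μM, with spectra read at 320–470 nm until saturation. ΔA390-412 fitted to the Hill equation by nonlinear regression. A Hill plot gave ks (enzyme–substrate dissociation constant) and Hill number.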

Test [2] has as its system Candida albicans. Briefly: Antimicrobial activity against Candida albicans YNM11 harboring cyp56delta::FRT/cyp56::FRT mutant gene by Etest method. The class given is functional.
The subject of test [3] is Candida albicans. As to the kind of experiment: Antimicrobial activity against wild type Candida albicans SC5314 by Etest method. Type of test: functional.
Test [4] deals with Candida albicans. As to the kind of experiment: Antimicrobial activity against Candida albicans YNM12 harboring cyp56delta::FRT/cyp56::FRT/RP10-CYP56 mutant gene by Etest method. The class given is functional.
The nature of test [5]: Binding affinity to Candida albicans CYP56 by spectrophotometry. The method in brief: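 His-tagged C. albicans CYP56 was expressed in E. coli BL21(DE3) and purified on Ni2+-NTA agarose, then used at 2 μM. Azole in DMSO was titrated stepwise (23–684 nM across the drugs), scanning 350–500 nm. Kd was taken from ΔA430-412 versus azole concentration by Levenberg-Marquardt nonlinear regression of the Hill equation.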

Turning to `O=CN[C@@H](Cc1ccc(O)cc1)C(=O)O`, the Ks in test [1] amounted to 26 µM.

For the compound `C[C@@H]1[C@H](O)[C@@H](C)/C=C/C=C/C=C/C=C/C=C/C=C/C=C/[C@H](O[C@@H]2O[C@H](C)[C@@H](O)[C@H](N)[C@@H]2O)C[C@@H]2O[C@](O)(C[C@@H](O)C[C@@H](O)[C@H](O)CC[C@@H](O)C[C@@H](O)CC(=O)O[C@H]1C)C[C@H](O)[C@H]2C(=O)O` [AMPHOTERICIN B], the MIC in test [2] and in test [3] was 1 µg/mL (≈ 1.08 µM) each time.

As to `CC[C@H](C)C[C@H](C)CCCCCCCCC(=O)N[C@H]1C[C@@H](O)[C@@H](NCCN)NC(=O)[C@@H]2[C@@H](O)CCN2C(=O)[C@H]([C@H](O)CCN)NC(=O)[C@H]([C@H](O)[C@@H](O)c2ccc(O)cc2)NC(=O)[C@@H]2C[C@@H](O)CN2C(=O)[C@H]([C@@H](C)O)NC1=O` [CASPOFUNGIN], the MIC80 in test [4] came to 0.03 µg/mL (≈ 0.0274 µM); in test [3] it was 0.015 µg/mL (≈ 0.0137 µM).

For the compound `OC(Cn1cncn1)(Cn1cncn1)c1ccc(F)cc1F` [FLUCONAZOLE], the MIC80 in test [2] and in test [3] was 0.06 µg/mL (≈ 0.196 µM) in each case. In test [5], this compound had a Kd of 230 nM.

`CCC(C)n1ncn(-c2ccc(N3CCN(c4ccc(OCC5COC(Cn6cncn6)(c6ccc(Cl)cc6Cl)O5)cc4)CC3)cc2)c1=O` (configuration not stated) [ITRACONAZOLE] had a Kd in test [5] of 100 nM.

On to `C[C@@H](c1ncncc1F)[C@](O)(Cn1cncn1)c1ccc(F)cc1F` [VORICONAZOLE], for which the MIC80 in test [2] and in test [3] was 0.007 µg/mL (≈ 0.02 µM) each time. Further, the Kd in test [5] was 510 nM.
